# Test results reported in ChEMBL document CHEMBL1156480, “Insensitivity to Abeta42-lowering nonsteroidal anti-inflammatory drugs and gamma-secretase inhibitors is common among aggressive presenilin-1 mutations” (J Biol Chem, 2007).
# Columns and labels:
# [1] = test system: Presenilin-1 (Homo sapiens), P49768 [L166P]; assay: Reduction of human PS1 L166P mutant-induced amyloid beta40 level in CHO cells overexpressing human APP751 at 0.5 nM after 24 hrs by liquid phase electrochemiluminescence assay relative to control; format: cell-based; parameters: scale not given: the % may be the effect or the level left
# How it was run: (§1)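 APP751 CHO cells stably expressing PS1-ΔExon9, PS1-L166P or PS1-WT, cultured in parallel in serum-containing medium. Treated 24 h with increasing γ-secretase inhibitor concentrations or DMSO. Conditioned-media Abeta40/Abeta42 quantified by LPECL against synthetic peptide standards (16–2000 pg/ml). Duplicates normalized to DMSO. n = 3, one-way ANOVA with Dunnett's test versus PS1-WT.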
# [2] = Reduction of human PS1 delta exon9 mutant-induced amyloid beta-42 level in CHO cells overexpressing human APP751after 24 hrs by liquid phase electrochemiluminescence assay relative to control; format: cell-based
# [3] = test system: Mus musculus; assay: Reduction of amyloid beta40 level in Tg2576 mouse brain at 10 mg/kg, po after 3 hrs by ELISA; format: functional
# How it was run: (§2)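 Mice given one oral 10 mg/kg dose in 0.5% tylose, or vehicle alone; the lines cover 5-month-old Tg2576 (Swedish APP) mice and 2-month-old APPPS1 (Swedish APP + human PS1-L166P, Thy-1 promoter) mice. Killed 3 h post-dose. Brain homogenized in Tris buffer with 0.2% Triton X-100 and spun 1 h at 200,000 x g. Soluble supernatant Abeta40 (6E10 capture) and Abeta42 measured by sandwich ELISA. n = 4–6, paired t-test.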
# [4] = target: Presenilin-1 (Homo sapiens) (UniProt P49768); assay: Reduction of human wild type PS1-induced amyloid beta-40 level in CHO cells overexpressing human APP751 at 0.2 nM after 24 hrs by liquid phase electrochemiluminescence assay relative to control; format: cell-based; parameters: scale not given: the % may be the effect or the level left
# [5] = test system: Mus musculus; assay: Reduction of amyloid beta-42 level in Tg2576 mouse brain at 10 mg/kg, po after 3 hrs by ELISA relative to control; format: functional; parameters: scale not given: the % may be the effect or the level left; how it was run: as §2
# [6] = target: Presenilin-1 (Homo sapiens) (UniProt P49768); assay: Reduction of human wild type PS1-induced amyloid beta-40 level in CHO cells overexpressing human APP751 at 0.1 nM after 24 hrs by liquid phase electrochemiluminescence assay relative to control; format: cell-based; parameters: scale not given: the % may be the effect or the level left
# [7] = test system: Presenilin-1 (Homo sapiens), P49768 [L166P]; assay: Reduction of human PS1 L166P mutant-induced amyloid beta42 level in CHO cells overexpressing human APP751 at 0.1 nM after 24 hrs by liquid phase electrochemiluminescence assay relative to control; format: cell-based; parameters: scale not given: the % may be the effect or the level left; how it was run: as §1
# [8] = test system: Mus musculus; assay: Reduction of amyloid beta-40 level in Swedish APP and human PS1-L166P APPPS1 transgenic mouse brain at 10 mg/kg, po after 3 hrs by ELISA; format: functional; how it was run: as §2
# [9] = test system: CHO; assay: Reduction of human PS1 delta exon9 mutant-induced amyloid beta42 level in CHO cells overexpressing human APP751 at 0.5 nM after 24 hrs by liquid phase electrochemiluminescence assay relative to control; format: cell-based; parameters: scale not given: the % may be the effect or the level left
# [10] = test system: Mus musculus; assay: Reduction of amyloid beta-42 level in Swedish APP and human PS1-L166P APPPS1 transgenic mouse brain at 10 mg/kg, po after 3 hrs by ELISA; format: functional; how it was run: as §2
# [11] = target: Presenilin-1 (Homo sapiens) (UniProt P49768); assay: Reduction of human wild type PS1-induced amyloid beta42 level in CHO cells overexpressing human APP751 at 0.2 nM after 24 hrs by liquid phase electrochemiluminescence assay relative to control; format: cell-based; parameters: scale not given: the % may be the effect or the level left
# [12] = target: Presenilin-1 (Homo sapiens) (UniProt P49768); assay: Reduction of human wild type PS1-induced amyloid beta42 level in CHO cells overexpressing human APP751 at 0.1 nM after 24 hrs by liquid phase electrochemiluminescence assay relative to control; format: cell-based; parameters: scale not given: the % may be the effect or the level left
# [13] = test system: Presenilin-1 (Homo sapiens), P49768 [L166P]; assay: Reduction of human PS1 L166P mutant-induced amyloid beta40 level in CHO cells overexpressing human APP751 at 0.2 nM after 24 hrs by liquid phase electrochemiluminescence assay relative to control; format: cell-based; parameters: scale not given: the % may be the effect or the level left; how it was run: as §1
# [14] = test system: Mus musculus; assay: Reduction of amyloid beta42 level in Swedish APP and human PS1-L166P APPPS1 transgenic mouse brain at 10 mg/kg, po after 3 hrs by ELISA relative to control; format: functional; parameters: scale not given: the % may be the effect or the level left; how it was run: as §2
# [15] = test system: Mus musculus; assay: Reduction of amyloid beta-40 level in Swedish APP and human PS1-L166P APPPS1 transgenic mouse brain at 10 mg/kg, po after 3 hrs by ELISA relative to control; format: functional; parameters: scale not given: the % may be the effect or the level left; how it was run: as §2
# [16] = test system: Presenilin-1 (Homo sapiens), P49768 [L166P]; assay: Reduction of human PS1 L166P mutant-induced amyloid beta42 level in CHO cells overexpressing human APP751 at 0.2 nM after 24 hrs by liquid phase electrochemiluminescence assay relative to control; format: cell-based; parameters: scale not given: the % may be the effect or the level left; how it was run: as §1
# [17] = test system: CHO; assay: Reduction of human PS1 delta exon9 mutant-induced amyloid beta-40 level in CHO cells overexpressing human APP751 at 0.2 nM after 24 hrs by liquid phase electrochemiluminescence assay relative to control; format: cell-based; parameters: scale not given: the % may be the effect or the level left; how it was run: as §1
# [18] = Reduction of human PS1 delta exon9 mutant-induced amyloid beta-40 level in CHO cells overexpressing human APP751after 24 hrs by liquid phase electrochemiluminescence assay relative to control; format: cell-based
# [19] = test system: Mus musculus; assay: Reduction of amyloid beta-42 level in Tg2576 mouse brain at 10 mg/kg, po after 3 hrs by ELISA; format: functional; how it was run: as §2
# [20] = test system: Presenilin-1 (Homo sapiens), P49768 [L166P]; assay: Reduction of human PS1 L166P mutant-induced amyloid beta-40 level in CHO cells overexpressing human APP751 at 0.1 nM after 24 hrs by liquid phase electrochemiluminescence assay relative to control; format: cell-based; parameters: scale not given: the % may be the effect or the level left; how it was run: as §1
# [21] = test system: CHO; assay: Reduction of human PS1 delta exon9 mutant-induced amyloid beta-40 level in CHO cells overexpressing human APP751 at 0.1 nM after 24 hrs by liquid phase electrochemiluminescence assay relative to control; format: cell-based; parameters: scale not given: the % may be the effect or the level left; how it was run: as §1
# [22] = test system: Presenilin-1 (Homo sapiens), P49768 [L166P]; assay: Reduction of human PS1 L166P mutant-induced amyloid beta42 level in CHO cells overexpressing human APP751 at 0.5 nM after 24 hrs by liquid phase electrochemiluminescence assay relative to control; format: cell-based; parameters: scale not given: the % may be the effect or the level left; how it was run: as §1
# [23] = target: Presenilin-1 (Homo sapiens) (UniProt P49768); assay: Reduction of human wild type PS1-induced amyloid beta40 level in CHO cells overexpressing human APP751 at 0.5 nM after 24 hrs by liquid phase electrochemiluminescence assay relative to control; format: cell-based; parameters: scale not given: the % may be the effect or the level left
# [24] = test system: CHO; assay: Reduction of human PS1 delta exon9 mutant-induced amyloid beta42 level in CHO cells overexpressing human APP751 at 0.1 nM after 24 hrs by liquid phase electrochemiluminescence assay relative to control; format: cell-based; parameters: scale not given: the % may be the effect or the level left
# [25] = test system: CHO; assay: Reduction of human PS1 delta exon9 mutant-induced amyloid beta42 level in CHO cells overexpressing human APP751 at 0.2 nM after 24 hrs by liquid phase electrochemiluminescence assay relative to control; format: cell-based; parameters: scale not given: the % may be the effect or the level left
# [26] = test system: Mus musculus; assay: Reduction of amyloid beta-40 level in Tg2576 mouse brain at 10 mg/kg, po after 3 hrs by ELISA relative to control; format: functional; parameters: scale not given: the % may be the effect or the level left; how it was run: as §2
# [27] = test system: CHO; assay: Reduction of human PS1 delta exon9 mutant-induced amyloid beta40 level in CHO cells overexpressing human APP751 at 0.5 nM after 24 hrs by liquid phase electrochemiluminescence assay relative to control; format: cell-based; parameters: scale not given: the % may be the effect or the level left
# [28] = target: Presenilin-1 (Homo sapiens) (UniProt P49768); assay: Reduction of human wild type PS1-induced amyloid beta-42 level in CHO cells overexpressing human APP751 at 0.5 nM after 24 hrs by liquid phase electrochemiluminescence assay relative to control; format: cell-based; parameters: scale not given: the % may be the effect or the level left
smiles,measurement,setting,value
C[C@H](NC(=O)[C@@H](O)c1cc(F)cc(F)c1)C(=O)N[C@@H]1C(=O)N(C)c2ccccc2-c2ccccc21,Activity,[1],11.7%
same,EC50,[2],0.352 nM
same,Activity,[3],1.23 pmol/g
same,Activity,[4],15.8%
same,Activity,[5],89%
same,Activity,[6],64.2%
same,Activity,[7],85.2%
same,Activity,[8],0.42 pmol/g
same,Activity,[9],26.5%
same,Activity,[10],2.9 pmol/g
same,Activity,[11],18.8%
same,Activity,[12],71%
same,Activity,[13],36.2%
same,Activity,[14],17.1%
same,Activity,[15],81.2%
same,Activity,[16],57.7%
same,Activity,[17],72.9%
same,EC50,[18],0.358 nM
same,Activity,[19],0.21 pmol/g
same,Activity,[20],66.6%
same,Activity,[21],92.6%
same,Activity,[22],28.7%
same,Activity,[23],5.6%
same,Activity,[24],94.4%
same,Activity,[25],72%
same,Activity,[26],85%
same,Activity,[27],26.7%
same,Activity,[28],4.75%
